pIC50: −log10 of the molar value.
These molecules were tested against T1, Prostaglandin E synthase (Homo sapiens, UniProt O14684) (assay: Inhibition of microsomal PGES).
T1 sequence (O14684 whole entry): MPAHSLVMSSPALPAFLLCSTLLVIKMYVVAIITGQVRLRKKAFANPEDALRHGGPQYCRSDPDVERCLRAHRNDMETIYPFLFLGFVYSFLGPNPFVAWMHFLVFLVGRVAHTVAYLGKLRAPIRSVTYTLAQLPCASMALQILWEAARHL
Summary of the method: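 Compound was preincubated with enzyme for 15 min at room temperature. PGH2 (1 μM final) was added on ice, and the reaction was stopped after 30 s with SnCl2. PGE2 was measured by EIA against an enzyme-free blank.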

Row | Compound | pIC50
1 | CC1=C(CC(=O)O)c2cc(F)ccc2/C1=C\c1ccc([S+](C)[O-])cc1 (centres undefined) | 4.10
2 | CS(=O)(=O)Nc1ccc([N+](=O)[O-])cc1OC1CCCCC1 [NS-398] | 4.70

The molecules below were run against T2, Prostaglandin E synthase (Homo sapiens) (UniProt O14684) (assay: Inhibition of human recombinant microsomal PGES-1 expressed in freestyle 293-f cells assessed as conversion of PGH2 to PGE2 at 10 uM after 15 mins by enzyme immunoassay).
T2 sequence (whole entry): T1 sequence (O14684 whole entry)
Format: cell-based
Summary of the method: (§1)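 Reaction in 0.2 M sodium phosphate pH 7.2 stock with 0.1 M GSH stock. Enzyme and inhibitor preincubated 15 min at room temperature, then started with cold PGH2 (1 μM final) on ice. Stopped after 30 s with SnCl2 in ethanol. PGE2 measured by enzyme immunoassay against an enzyme-free blank.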

Row | Compound | inhibition [%]
3 | CC1(C)C(c2ccc(Cl)cc2)N(O)C2(CCCCC2=O)N1O (centres undefined) | 43
4 | O=[N+]([O-])C(/C=C(\Cl)[N+](=O)[O-])=C(N1CCCCC1)N1CCCCC1 | 15
5 | N#CCC(=O)N/N=C(\c1nc2ccc(Cl)cc2nc1O)C(O)c1ccc(Cl)cc1 (centres undefined) | 50
6 | CC1CCc2c(sc3ncnc(SC(C)C(=O)O)c23)C1 (centres undefined) | 16
7 | O=[N+]([O-])c1cc2c(c([N+](=O)[O-])c1)Nc1ccccc1N=C2c1ccc(Cl)cc1 | 26
8 | CCOC(=O)Cn1c(=O)c2c(nc3n2CCCN3c2ccc(OCC)cc2)n(C)c1=O | 39

Second part, the molecule after the results:

Row | inhibition [%] | Compound
9 | 10 | CCN1C(=O)C2Cc3c([nH]c4ccccc34)C(c3ccc(Cl)cc3)N2C1=O (centres undefined)
10 | 83 | COCCN(c1ccc(/C=C2\S/C(=N\c3ccccc3)N(C(C)C(=O)O)C2=O)cc1)c1ccccc1OC (centres undefined)
11 | 20 | O=C(O)CSc1nc2sc3c(c2c(=O)n1Cc1ccccc1)CCCCC3
12 | 31 | CC(=O)NC(Cc1ccc(C)cc1)C(=O)NC(Cc1ccc(F)cc1)C(=O)N1CCC(OCc2ccccc2)CC1CCCNC(=N)N (centres undefined)
13 | 39 | Cc1c(C(=O)O)ccc2c1NC(c1ccc(OCC#N)cc1)C1CC=CC21 (centres undefined)

These molecules were tested against T1, Prostaglandin E synthase (assay: Inhibition of human recombinant microsomal PGES-1 expressed in freestyle 293-f cells assessed as conversion of PGH2 to PGE2 after 15 mins by enzyme immunoassay).
Format: cell-based
Summary of the method: as §1

Row | pIC50 | Compound
14 | 5.46 | COCCN(c1ccc(/C=C2\S/C(=N\c3ccccc3)N(C(C)C(=O)O)C2=O)cc1)c1ccccc1OC (centres undefined)

Source: ChEMBL document CHEMBL1828529, “Novel human mPGES-1 inhibitors identified through structure-based virtual screening” (Bioorg Med Chem, 2011)
